Laboratory results published in ChEMBL document CHEMBL4513216, “Probing the Open Global Health Chemical Diversity Library for Multistage-Active Starting Points for Next-Generation Antimalarials” (ACS Infect Dis, 2020).

test: Toxicity liver stage against HepG2, at 10uM; format: cell-based; set-up: test concentration 10 uM, cell line HepG2-A16-CD81EGFP; details: human, HepG2-A16-CD81EGFP cells; read-out: INHIBITION
Method in brief: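 Uninfected HepG2-A16-CD81EGFP cells, 3 × 10^3 per well, 1536-well, plated on prespotted compound at 10 μM final, parasite-free screening media added to match infected plates; puromycin 10 μM positive, DMSO 0.5% negative; run in parallel with 48 h PbLuc assay at 37 °C, 5% CO2; viability by CellTiter-Glo luminescence, normalized to controls.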

**Q.** Which cytotoxicity at 10 µM does the source give for Cc1ccc(Br)cc1NC(=O)NC1CCC2(C1)OCCO2 (stereo not drawn) here?
**A.** 15.6%

**Q.** Which cytotoxicity at 10 µM does the source give for Cn1ccnc1CNC(=O)N(CCCO)C1CCc2ccccc21 (stereo not drawn) here?
**A.** -11.6%

**Q.** Which cytotoxicity at 10 µM does the source give for CCS(=O)(=O)N1CCC(c2cc3n(n2)[C@@H](C(F)(F)F)C[C@@H](C)N3)CC1 here?
**A.** 0.436%

**Q.** For CN(C)c1cc(C2CCCN2C(=O)c2noc3c2CCCC3)ccn1 (stereo not drawn), which cytotoxicity at 10 µM is on record?
**A.** 9.13%

**Q.** Which cytotoxicity at 10 µM does the source give for CNC(=O)CC1CCN(C(=O)NCc2coc3ccccc23)CC1 here?
**A.** -11.4%

**Q.** With O=C1CNc2ncnc(N3CCN(Cc4ccccc4F)CC3)c2N1 as the compound, how does the cytotoxicity at 10 µM read?
**A.** 9.87%

**Q.** With O=C(c1ccc(Cl)cc1)N1CCn2c(nn(-c3cccc(Cl)c3)c2=O)C1 as the compound, how does the cytotoxicity at 10 µM read?
**A.** 5.84%

**Q.** For Cc1cc(CN2CCC(CNS(=O)(=O)c3ccccc3Cl)CC2)c(C)o1, which cytotoxicity at 10 µM is on record?
**A.** 9.51%

**Q.** For COc1ccc(CN2CCN(C3CCc4ccccc4C3)CC2)cc1O (stereo not drawn), which cytotoxicity at 10 µM is on record?
**A.** -6.55%

**Q.** For CCCN(CCC)C(=O)CN1CCCC1C(=O)N(C)C (stereo not drawn), which cytotoxicity at 10 µM is on record?
**A.** 7.42%

**Q.** With CCOc1ccccc1CNC(=O)N(CC)C(C)c1cccnc1 (stereo not drawn) as the compound, how does the cytotoxicity at 10 µM read?
**A.** -3.64%

**Q.** Which cytotoxicity at 10 µM does the source give for Cc1ccc(CN2CCCN(Cc3cscn3)CC2)cc1 here?
**A.** -8.47%

**Q.** Which cytotoxicity at 10 µM does the source give for COCCN(C(=O)c1ccccn1)c1nc2c(s1)CCc1c-2cnn1C here?
**A.** -13.8%

**Q.** Which cytotoxicity at 10 µM does the source give for CCO[C@@H]1CC[C@H]2[C@H]1OCCN2S(=O)(=O)c1cn(C)cn1 here?
**A.** 5.59%

**Q.** For FC1(F)CCN(Cc2ccncc2)CC12CCN(c1cnccn1)C2 (stereo not drawn), which cytotoxicity at 10 µM is on record?
**A.** 3.19%

**Q.** With CS(=O)(=O)NCC(Cc1cccc(F)c1)N1CCNC1=O (stereo not drawn) as the compound, how does the cytotoxicity at 10 µM read?
**A.** -2.91%

**Q.** Which cytotoxicity at 10 µM does the source give for Cc1nccn1CCC(=O)N1CCCN(c2ccccc2)CC1 here?
**A.** -6.08%

**Q.** Which cytotoxicity at 10 µM does the source give for Cc1cc2nc(C(C)C)cc(N3CCC(Oc4ncccn4)CC3)n2n1 here?
**A.** 13.9%

**Q.** For COc1ccc(CNC(=O)NC2CCN(CC(F)F)CC2)cc1C, which cytotoxicity at 10 µM is on record?
**A.** 1.11%

**Q.** With COc1cc(C(C)=O)ccc1OCC(=O)c1cccn1C as the compound, how does the cytotoxicity at 10 µM read?
**A.** 13.6%

**Q.** With Cn1ccn2ncc(C(=O)NCc3cccnc3N3CCCC(O)C3)c12 (stereo not drawn) as the compound, how does the cytotoxicity at 10 µM read?
**A.** -8.01%

**Q.** Which cytotoxicity at 10 µM does the source give for CCN1CCOCC12CCN(c1ccc(C#N)cc1)CC2 here?
**A.** -6.93%

**Q.** Which cytotoxicity at 10 µM does the source give for CC(c1ccccn1)N(C)C(=O)NCCn1c(=O)oc2ccccc21 (stereo not drawn) here?
**A.** -6.37%

**Q.** Which cytotoxicity at 10 µM does the source give for Cn1cc(C(=O)N2CCN(c3ccccc3)CC2)ccc1=O here?
**A.** -0.408%

**Q.** Which cytotoxicity at 10 µM does the source give for CC(C)(NC(=O)c1scnc1Cl)c1ccccc1 here?
**A.** -10.9%

**Q.** Which cytotoxicity at 10 µM does the source give for CC1CCC(C(=O)N2CCC(n3cc(C4(O)CCCC4)nn3)CC2)CC1 (stereo not drawn) here?
**A.** 9.08%

**Q.** Which cytotoxicity at 10 µM does the source give for O=C(Cc1ccccc1)NC[C@H]1Cn2ccnc2CO1 here?
**A.** 0.148%

**Q.** For O=C(c1ccoc1)N1CCO[C@]2(CCC[C@@H]2COCc2ccncc2)C1, which cytotoxicity at 10 µM is on record?
**A.** 0.341%

**Q.** Which cytotoxicity at 10 µM does the source give for CC(C)(C)CN1CC(COc2ccccc2)Oc2ccncc2S1(=O)=O (stereo not drawn) here?
**A.** -65.3%

**Q.** Which cytotoxicity at 10 µM does the source give for CCOc1ccc(C(=O)NCc2ccnc(N3CCCC3)c2)cn1 here?
**A.** 6.62%

**Q.** With Cc1cnn(CCNCC(=O)NCCOc2ccc(Cl)cc2)c1 as the compound, how does the cytotoxicity at 10 µM read?
**A.** -11.8%

**Q.** With COc1ccc(CNC(c2cccc(F)c2)c2cnn(C)c2)cc1 (stereo not drawn) as the compound, how does the cytotoxicity at 10 µM read?
**A.** 4.91%

**Q.** With Cc1noc(NC(=O)c2ccc(F)cc2)n1 as the compound, how does the cytotoxicity at 10 µM read?
**A.** -0.481%

**Q.** With Cc1cnc(C)c(N2CC[C@H](N3CCOCC3)[C@H](CCCO)C2)n1 as the compound, how does the cytotoxicity at 10 µM read?
**A.** 6.12%

**Q.** With CCOC[C@H]1CC[C@H]2[C@H](CCN2C(=O)c2ccncc2F)O1 as the compound, how does the cytotoxicity at 10 µM read?
**A.** -6.96%

**Q.** With CCOC(=O)CNC(=O)NCc1cccn1Cc1ccccc1 as the compound, how does the cytotoxicity at 10 µM read?
**A.** 9.71%

**Q.** With COCc1nc(CN2CC(C)(c3ccccc3)CCC2=O)no1 (stereo not drawn) as the compound, how does the cytotoxicity at 10 µM read?
**A.** 4.85%

**Q.** With O=C(C1CC=CC1)N1CCC2(CCC(=O)N2Cc2cccc(F)c2)CC1 as the compound, how does the cytotoxicity at 10 µM read?
**A.** -3.2%

**Q.** Which cytotoxicity at 10 µM does the source give for Cc1cc(CN2CC[C@H]3OCC[C@@]3(C(=O)NC(C)C)C2)no1 here?
**A.** 5.86%

**Q.** Which cytotoxicity at 10 µM does the source give for Cc1cc(C)nc(NC2CCc3nc(C)nn3C2)n1 (stereo not drawn) here?
**A.** 14.3%

**Q.** With c1cnc(N2CCCC3(CCN(c4ncccn4)C3)C2)nc1 (stereo not drawn) as the compound, how does the cytotoxicity at 10 µM read?
**A.** -151%

**Q.** Which cytotoxicity at 10 µM does the source give for Cn1ccc(N2CCCC(NC(=O)c3ccc(Cl)o3)C2=O)n1 (stereo not drawn) here?
**A.** -2.51%

**Q.** For O=c1c(CN2CCCCC2)coc2ccc(Cl)cc12, which cytotoxicity at 10 µM is on record?
**A.** -2.56%

**Q.** For Cc1cc(C)c(CNC(=O)NCCNc2cnccn2)c(=O)[nH]1, which cytotoxicity at 10 µM is on record?
**A.** -43.6%

**Q.** With Cc1nnc(CN(C)CC(=O)N2CCCN(C3CCCC3)CC2)n1C as the compound, how does the cytotoxicity at 10 µM read?
**A.** 7.1%

**Q.** Which cytotoxicity at 10 µM does the source give for O=C1CCc2ccccc2N1CCCn1cnnn1 here?
**A.** 3.92%

**Q.** Which cytotoxicity at 10 µM does the source give for Cc1cccnc1CNC(=O)CC1C(=O)NCCN1CC(C)(C)C (stereo not drawn) here?
**A.** 5.48%

**Q.** With Cc1ccc(N2CC[C@@H]3CN(Cc4cccc(C)n4)C[C@@H]3C2)nn1 as the compound, how does the cytotoxicity at 10 µM read?
**A.** 6.34%

**Q.** With Cc1cccc2cc(CO)c(N3Cc4cnc(C(C)(C)C)nc4C3)nc12 as the compound, how does the cytotoxicity at 10 µM read?
**A.** 10.6%

**Q.** With c1ccc(NCc2cccc(OCCN3CCOCC3)c2)nc1 as the compound, how does the cytotoxicity at 10 µM read?
**A.** 0.174%

**Q.** For CN(c1nc(CSc2nnc(Cn3cncn3)o2)cs1)C1CC1, which cytotoxicity at 10 µM is on record?
**A.** 6.6%

**Q.** Which cytotoxicity at 10 µM does the source give for O=C1CC2(CCN(Cc3ccncc3)C2)CN1c1cccc(F)c1 (stereo not drawn) here?
**A.** -152%

**Q.** With Cc1nc(CCN(C)C(=O)CN2CCCCCC2)no1 as the compound, how does the cytotoxicity at 10 µM read?
**A.** 5.33%

**Q.** Which cytotoxicity at 10 µM does the source give for Cc1nnc(NC(=O)CN2CCOC(Cn3cccn3)C2)s1 (stereo not drawn) here?
**A.** -7.44%

**Q.** With O=C(Nc1ccn(Cc2cccc3cccnc23)n1)C1COCCO1 (stereo not drawn) as the compound, how does the cytotoxicity at 10 µM read?
**A.** 5.18%

**Q.** Which cytotoxicity at 10 µM does the source give for COc1cc2[nH]c(C(=O)O)cc2c(OC)c1C here?
**A.** -1.51%

**Q.** With Cc1ncsc1C(=O)N[C@@H](Cc1ccccc1)C(N)=O as the compound, how does the cytotoxicity at 10 µM read?
**A.** -44.9%

**Q.** With Cc1occc1C(=O)NCC1OCCc2cn(C)nc21 (stereo not drawn) as the compound, how does the cytotoxicity at 10 µM read?
**A.** 4.33%

**Q.** With O=c1ccc2c(n1Cc1cccnc1)CCC(NCc1cccnc1)C2 (stereo not drawn) as the compound, how does the cytotoxicity at 10 µM read?
**A.** 19.2%

**Q.** For CCCc1nccn1-c1cccc(C(C)O)c1 (stereo not drawn), which cytotoxicity at 10 µM is on record?
**A.** 5.82%

**Q.** For COc1ccc(CNCc2c(C(C)C)nn(C)c2OC)cn1, which cytotoxicity at 10 µM is on record?
**A.** -10.9%

**Q.** For Cc1cc(C(=O)N2CCNC(c3ccccc3)C2)c2ccc(F)cc2n1 (stereo not drawn), which cytotoxicity at 10 µM is on record?
**A.** 3.09%

**Q.** With Cn1cc(C(=O)N2CCCC(n3cncn3)C2)ccc1=O (stereo not drawn) as the compound, how does the cytotoxicity at 10 µM read?
**A.** -5.03%

**Q.** For O[C@@H]1C[C@@H](c2nc(Cc3ccccc3)no2)N(CC2CC2)C1, which cytotoxicity at 10 µM is on record?
**A.** -3.5%

**Q.** Which cytotoxicity at 10 µM does the source give for CN(C)CCN(C)C(=O)Cc1ccc2c(c1)OCCO2 here?
**A.** -7.94%

**Q.** Which cytotoxicity at 10 µM does the source give for COCCO[C@H]1CCN(C(=O)c2ccno2)[C@H]1Cc1ccncc1 here?
**A.** -78.1%

**Q.** Which cytotoxicity at 10 µM does the source give for Cc1cccc(Cn2c(=O)[nH]c3csnc3c2=O)c1 here?
**A.** 3.46%

**Q.** For COC(=O)C1CCCCN1Cc1cccc(C(=O)NCc2ccco2)c1 (stereo not drawn), which cytotoxicity at 10 µM is on record?
**A.** -12.5%

**Q.** For CCn1cc(CN2CCCN(C(=O)CCN3CCCC3=O)CC2)cn1, which cytotoxicity at 10 µM is on record?
**A.** 0.428%

**Q.** With COCCNc1cc(-c2cccc(C(=O)O)c2C)c2cc[nH]c2n1 as the compound, how does the cytotoxicity at 10 µM read?
**A.** -3.85%

**Q.** With CC(=O)NCC(=O)N1CCC2(CC1)CN(c1cccnc1)C(=O)CO2 as the compound, how does the cytotoxicity at 10 µM read?
**A.** 3.76%

**Q.** With CCC(CO)N(CC=C(C)C)Cc1ccsc1 (stereo not drawn) as the compound, how does the cytotoxicity at 10 µM read?
**A.** 6.07%

**Q.** For CCOCCCC(=O)NCc1ccnc(N2CCN(C)CC2)c1, which cytotoxicity at 10 µM is on record?
**A.** -10.9%

**Q.** With Cn1cc(CN2CCCC3(CCN(Cc4cccnc4)C3=O)C2)cn1 (stereo not drawn) as the compound, how does the cytotoxicity at 10 µM read?
**A.** -3.99%

**Q.** For CCOc1cc(C(=O)N2CCN(CC)CC2)cc2occc12, which cytotoxicity at 10 µM is on record?
**A.** 4.37%

**Q.** With Cc1nc2ccccc2nc1CN1CCCCC1Cn1cccn1 (stereo not drawn) as the compound, how does the cytotoxicity at 10 µM read?
**A.** 3.94%

**Q.** With Nc1cncc(C(=O)N2Cc3ccccc3OC3(CCOCC3)C2)c1 as the compound, how does the cytotoxicity at 10 µM read?
**A.** 11.9%

**Q.** For CN(C)c1nc(O)cc(C2CCN(C(=O)Cc3ccccn3)C2)n1 (stereo not drawn), which cytotoxicity at 10 µM is on record?
**A.** -0.399%

**Q.** With O=C1CC2(CNCCN(C(=O)Nc3ccccc3)C2)CN1 (stereo not drawn) as the compound, how does the cytotoxicity at 10 µM read?
**A.** 2.23%

**Q.** For CCc1cc(N2CCN3CCCCC3C2)n2nccc2n1 (stereo not drawn), which cytotoxicity at 10 µM is on record?
**A.** -1.12%

**Q.** For O=c1cc(CNCc2ccc3c(c2)OCO3)nc2ccccn12, which cytotoxicity at 10 µM is on record?
**A.** -6.17%

**Q.** For c1ncc(-c2cn(CCSc3cnn[nH]3)nn2)cn1, which cytotoxicity at 10 µM is on record?
**A.** -41.7%

**Q.** Which cytotoxicity at 10 µM does the source give for Cc1cccc(CNC(=O)CCc2c(C)nc3cc(O)nn3c2C)n1 here?
**A.** -4.03%
